Reference: ChEMBL document CHEMBL1799991, “Discovery of a novel class of 2-aminopyrimidines as CDK1 and CDK2 inhibitors” (Bioorg Med Chem Lett, 2011)

What was measured:
[1] = target: Cyclin-dependent kinase 1 (Homo sapiens, UniProt P06493); assay: Inhibition of CDK1 in presence of 100 uM ATP
[2] = target: Cyclin-dependent kinase 2 (Homo sapiens, UniProt P24941); assay: Inhibition of CDK2 in presence of 100 uM ATP
[3] = test system: HCT-116; assay: Cytotoxicity against human HCT116 cells after 48 hrs; format: functional; conditions: HCT-116, 48 h
Summary of the method: (§1)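 Exponentially growing cells exposed to test compounds at various concentrations for 48 h, then cell numbers counted; GI50 taken as the concentration giving 50% growth inhibition. Values are means of three experiments.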

[4] = test system: A549; assay: Cytotoxicity against human A549 cells after 48 hrs; format: functional; conditions: A549, 48 h; summary of the method: as §1
[5] = test system: EJ; assay: Cytotoxicity against human EJ cells after 48 hrs; format: functional; summary of the method: as §1

Chain of Cyclin-dependent kinase 1 (P06493 whole entry): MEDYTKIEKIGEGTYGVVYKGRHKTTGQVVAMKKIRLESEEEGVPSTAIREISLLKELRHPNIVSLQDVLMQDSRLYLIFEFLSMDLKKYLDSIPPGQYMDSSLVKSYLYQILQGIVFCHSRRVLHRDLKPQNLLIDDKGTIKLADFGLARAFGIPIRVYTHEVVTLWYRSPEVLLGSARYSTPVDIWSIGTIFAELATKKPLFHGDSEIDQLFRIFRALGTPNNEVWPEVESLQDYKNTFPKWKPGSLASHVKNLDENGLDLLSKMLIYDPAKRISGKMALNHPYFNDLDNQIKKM

Structure (SMILES) | IC50 [1] [nM] | IC50 [2] [nM] | GI50 [3] [nM] | GI50 [4] [nM] | GI50 [5] [nM]
Nc1nc(-c2cc(N3C[C@H](O)[C@@H](O)C3)ccc2O)cc(N2CCOCC2)n1 | 1000 | 940 | > 10000 | – | –
Nc1nccc(-c2cc(N3CCS(=O)(=O)CC3)ccc2O)n1 | 7500 | 3980 | – | – | –
Nc1nccc(-c2cc(N3CCC(O)CC3)ccc2O)n1 | 10000 | 3760 | – | – | –
Nc1nccc(-c2cc(N3CCOCC3)ccc2O)n1 | 2240 | 790 | – | – | –
Nc1nc(NCCN2CCOCC2)cc(-c2cc(N3C[C@H](O)[C@@H](O)C3)ccc2O)n1 | 790 | 450 | > 10000 | – | –
Nc1nccc(-c2cc(N3CCC(=O)CC3)ccc2O)n1 | > 10000 | > 10000 | – | – | –
Nc1nccc(-c2cc(N3CCCCC3)ccc2O)n1 | > 10000 | > 10000 | – | – | –
Nc1nccc(-c2cc(N3CCC(O)C3)ccc2O)n1 (stereo not drawn) | 2990 | 2110 | – | – | –
CCCCCCc1cc(-c2cc(N3C[C@H](O)[C@@H](O)C3)ccc2O)nc(N)n1 | 260 | 450 | 500 | 700 | 800
CN1CCN(c2cc(-c3cc(N4C[C@H](O)[C@@H](O)C4)ccc3O)nc(N)n2)CC1 | 420 | 300 | > 10000 | – | –

The next lines start with results.

IC50 [1] [nM] | IC50 [2] [nM] | Structure (SMILES) | GI50 [3] [nM] | GI50 [4] [nM] | GI50 [5] [nM]
31 | 90 | Nc1nc(-c2cc(N3C[C@H](O)[C@@H](O)C3)ccc2O)cc(C2CCCCCC2)n1 | 300 | 600 | 700
31 | 50 | CCc1cc(-c2cc(N3C[C@H](O)[C@@H](O)C3)ccc2O)nc(N)n1 | 1000 | 3000 | 1500
15 | 21 | Nc1nccc(-c2cc(N3C[C@H](O)[C@@H](O)C3)ccc2O)n1 | 2500 | 5500 | 4000
> 10000 | > 10000 | Nc1nc(-c2cc(N3C[C@H](O)[C@@H](O)C3)ccc2O)cc(C2CC2)n1 | – | – | –
340 | 200 | Nc1nc(-c2cc(N3C[C@H](O)[C@@H](O)C3)ccc2O)cc(C2CCNCC2)n1 | > 10000 | – | –
19 | 15 | Nc1nc(NC2CCCC2)cc(-c2cc(N3C[C@H](O)[C@@H](O)C3)ccc2O)n1 | 3000 | 7000 | 4500
23 | 42 | Nc1nc(-c2cc(N3C[C@H](O)[C@@H](O)C3)ccc2O)cc(C2CCCC2)n1 | 400 | 2000 | 900
45 | 52 | Nc1nc(-c2cc(N3C[C@H](O)[C@@H](O)C3)ccc2O)cc(C2CCCCC2)n1 | 800 | 1200 | 1200
220 | 360 | Nc1nc(-c2cc(N3C[C@H](O)[C@@H](O)C3)ccc2O)cc(C2CCCNC2)n1 (stereo partly drawn) | > 10000 | > 10000 | > 10000
280 | 250 | CN(C)c1cc(-c2cc(N3C[C@H](O)[C@@H](O)C3)ccc2O)nc(N)n1 | > 10000 | – | –
20 | 60 | Nc1nc(NC2CCCCC2)cc(-c2cc(N3C[C@H](O)[C@@H](O)C3)ccc2O)n1 | 900 | 1500 | 2000
94 | – | CC(C)c1cc(-c2cc(N3C[C@H](O)[C@@H](O)C3)ccc2O)nc(N)n1 | 900 | 1800 | 1500
20 | 42 | Cc1cc(-c2cc(N3C[C@H](O)[C@@H](O)C3)ccc2O)nc(N)n1 | 400 | 2000 | 900
